Assay [1] is described as follows: Upregulation of Atg3 level in human NCI-H460 cells expressing CTR5 gene at 3.5 uM measured after 24 hrs by reverse-phase protein array method relative to control. In kind it is functional, cell-based.
For assay [2], the system named is NCI-H322. The experiment in a line: Induction of apoptosis in human NCI-H322 cells assessed as increase in cleaved caspase7 level at 3 to 5.5 uM measured after 24 hrs by Western blot analysis. It is filed as functional, cell-based. An outline of the steps:
(§1)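 Cells were seeded at 3×10^5 (H460) or 4.2×10^5 (H322) per dish and treated 24h later with DMSO or a concentration series for 24h. Lysed in cold RIPA with phosphatase and protease inhibitors, then sonicated. 30 μg protein run on Bis-Tris gels and transferred to nitrocellulose or PVDF. Detection used infrared secondary antibodies on an Odyssey imager. Signal normalized to β-actin or GAPDH and to DMSO control; three independent experiments.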
(In general: Immunoblotting shows a protein as a band on a membrane.)

Assay [3] relates to NCI-H460. The experiment in a line: Induction of apoptosis in human NCI-H460 cells expressing CTR5 gene assessed as late apoptotic cells at 4 uM measured after 72 hrs by Annexin V-Cy5/propidium iodide staining-based flow cytometry (reference value: 2.7%). In kind it is functional. On the technique in general: A flow cytometer gives signals particle by particle.
Assay [4] concerns NCI-H460. The experiment in a line: Induction of apoptosis in human NCI-H460 cells expressing CTR5 gene assessed as viable cells at 4 uM measured after 72 hrs by Annexin V-Cy5/propidium iodide staining-based flow cytometry (reference value: 94.6%). Conditions: NCI-H460, 72 h, read-out: Activity. In kind it is functional.
The test system of assay [5] is NCI-H460. The experiment in a line: Induction of apoptosis in human NCI-H460 cells expressing CTR5 gene assessed as viable cells at 5 uM measured after 72 hrs by Annexin V-Cy5/propidium iodide staining-based flow cytometry (reference value: 93%). It is filed as functional. The following applies: NCI-H460, 72 h, read-out: Activity.
For assay [6], the system named is NCI-H460. The experiment in a line: Increase in Beclin1 level in human NCI-H460 cells expressing CTR5 gene at 3 to 5.5 uM measured after 24 hrs by Western blot analysis. It is filed as functional, cell-based. An outline of the steps: as §1
Assay [7] is described as follows: Cytotoxicity against human LKB1-positive NCI-H460 cells assessed as reduction in cell viability measured after 72 hrs by CellTiter-Blue cell viability assay. Conditions: Homo sapiens, NCI-H460, 72 h; read-out: IC50. In kind it is functional, cell-based. An outline of the steps: (§2)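 Monolayer cultures in RPMI-1640 with 10% FBS at 37°C, seeded at 850 (H460 CTR5), 660 (H460 LKB1+/+) or 1780 (H322) cells/well so that the end point reaches 70–80% confluence. Treated 72h; vehicle 0.15% DMSO. CellTiter-Blue added until colour change (50–60, 80–90 or 100–120 min respectively), fluorescence read at 590 nm. IC50 by nonlinear regression; three independent experiments.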
Background: Alamar Blue is a resazurin reagent that responds to reducing activity.

In assay [8] the test system is NCI-H460. The experiment in a line: Induction of autophagy in human NCI-H460 cells expressing CTR5 gene measured after 24 hrs by reverse-phase protein array method. In kind it is functional, cell-based.
Assay [9] in a line: Cytotoxicity against human NCI-H322 spheroids assessed as reduction in cell viability measured after 96 hrs by CellTiter-Glo luminescence viability assay. The following applies: NCI-H322, 96 h. In kind it is functional. An outline of the steps:
(§3)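 Spheroids grown in round-bottom ultralow-attachment wells, 495 (H460 CTR5) or 650 (H322) cells/well. Drug exposure 96h with DMSO vehicle. CellTiter-Glo added, shaken 20 min, left 10 min, then luminescence read. IC50 by nonlinear regression; three independent experiments.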

In assay [10] the test system is NCI-H322. The experiment in a line: Induction of apoptosis in human NCI-H322 cells assessed as increase in cleaved PARP level at 3 to 5.5 uM measured after 24 hrs by Western blot analysis. In kind it is functional, cell-based. An outline of the steps: as §1
The target in assay [11] is Serine/threonine-protein kinase mTOR (Homo sapiens) (UniProt P42345). The experiment in a line: Inhibition of mTOR in human NCI-H460 cells expressing CTR5 gene assessed as decrease in S6 phosphorylation at S235/236 site by reverse-phase protein array method relative to control. It is filed as cell-based.
Assay [12] deals with NCI-H460. The experiment in a line: Induction of apoptosis in human NCI-H460 cells expressing CTR5 gene assessed as downregulation of Bcl2 expression at 3 to 5.5 uM measured after 24 hrs by Western blot analysis. In kind it is functional, cell-based. An outline of the steps: as §1
The nature of assay [13]: Upregulation of Beclin1 level in human NCI-H460 cells expressing CTR5 gene at 3.5 uM measured after 24 hrs by reverse-phase protein array method relative to control. It is filed as functional, cell-based.
Assay [14] concerns NCI-H460. The experiment in a line: Induction of apoptosis in human NCI-H460 cells expressing CTR5 gene assessed as necrotic cells at 20 uM measured after 72 hrs by Annexin V-Cy5/propidium iodide staining-based flow cytometry (reference value: 0.9%). In kind it is functional.
In assay [15] the test system is NCI-H460. The experiment in a line: Induction of apoptosis in human NCI-H460 cells expressing CTR5 gene assessed as late apoptotic cells at 5 uM measured after 72 hrs by Annexin V-Cy5/propidium iodide staining-based flow cytometry (reference value: 3.2%). It is filed as functional.
The nature of assay [16]: Cytotoxicity against human NCI-H322 cells assessed as reduction in cell viability measured after 72 hrs by CellTiter-Blue cell viability assay. It is filed as functional, cell-based. The following applies: Homo sapiens, NCI-H322, 72 h; read-out: IC50. An outline of the steps: as §2
Assay [17] deals with NCI-H460. The experiment in a line: Increase in lipidation of LC3A/B1 to LC3A/B2 in human NCI-H460 cells expressing CTR5 gene measured after 24 hrs by Western blot analysis. It is filed as functional, cell-based. An outline of the steps:
as §1

Assay [18] in a line: Cytotoxicity against human NCI-H460 spheroids expressing CTR5 gene assessed as reduction in cell viability measured after 96 hrs by CellTiter-Glo luminescence viability assay. It is filed as functional, cell-based. The following applies: NCI-H460, 96 h. An outline of the steps:
as §3

For assay [19], the system named is NCI-H460. The experiment in a line: Induction of autophagy in human NCI-H460 cells expressing CTR5 gene assessed as acidic vesicular organelle formation at 4 uM measured after 72 hrs by acridine orange dye based flow cytometry (reference value: 91.2%). It is filed as functional.

Structures are written as SMILES. Calls of active or inactive are those of the source. The rule behind the calls is not given here.

By IC50 is commonly meant the midpoint of a concentration-inhibition curve. As usually defined, the inhibition is the relative decrease from the control value, in per cent.

For the molecule `C=C(C)[C@@H]1CC[C@]2(C)[C@H](C[C@@H](F)C34OC(=O)[C@@]5(CC[C@@H](C)[C@H](C)[C@@H]35)CC[C@]42C)[C@@]1(C)CCC(=O)NCCC`, the Activity was 5.1% in assay [1]; 11.5% with NCI-H460 [3]; “Dose-dependent effect” in the assay with NCI-H460 [12]; 5.6% in assay [13]; 0.9% in the assay on NCI-H460 [14]; 29.1% with NCI-H460 [15]. For the same molecule, the Activity result in the assay with NCI-H460 [17] is “Dose-dependent effect”; in the assay on NCI-H460 [19] it was 66.7%. Besides, the outcome in the assay with NCI-H322 [2], with NCI-H460 [6], with NCI-H460 [8] and in the assay with NCI-H322 [10] was Active. In addition, the viability at 4 µM in the assay with NCI-H460 [4] came out at 77.4%. Moreover, in the assay with NCI-H460 [5], the viability at 5 µM came out at 51.9%. The IC50 in assay [7] came to 4.4 µM; in [9], 10 µM; in [16], 3.3 µM; in [18], 5.5 µM. Further, the inhibition in [11] worked out at 11.7%.
